Data reported in PubChem BioAssay AID623915 (Johns Hopkins Ion Channel Center, 2012).
Where “and” joins values, the source holds several entries; their conditions need not be identical. Identical values can stand only once. Calls of active or inactive are those of the source.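 Rule for the calls: active = more than 50% block of the TASK1 potassium channel current at 10 µM; inactive = the rest.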

Each compound was assayed against Potassium channel subfamily K member 3 (Rattus norvegicus) (UniProt O54912) (assay: TASK1 (KCNK3) current inhibitors, SAR follow-up, selectivity assay for KCNK9 inhibitor project, automated electrophysiology, QPatch, CHO cells (AID 623915)). Conditions: QPatch whole-cell current inhibition.
Potassium channel subfamily K member 3 (Rattus norvegicus), sequence (O54912 whole entry, looked up): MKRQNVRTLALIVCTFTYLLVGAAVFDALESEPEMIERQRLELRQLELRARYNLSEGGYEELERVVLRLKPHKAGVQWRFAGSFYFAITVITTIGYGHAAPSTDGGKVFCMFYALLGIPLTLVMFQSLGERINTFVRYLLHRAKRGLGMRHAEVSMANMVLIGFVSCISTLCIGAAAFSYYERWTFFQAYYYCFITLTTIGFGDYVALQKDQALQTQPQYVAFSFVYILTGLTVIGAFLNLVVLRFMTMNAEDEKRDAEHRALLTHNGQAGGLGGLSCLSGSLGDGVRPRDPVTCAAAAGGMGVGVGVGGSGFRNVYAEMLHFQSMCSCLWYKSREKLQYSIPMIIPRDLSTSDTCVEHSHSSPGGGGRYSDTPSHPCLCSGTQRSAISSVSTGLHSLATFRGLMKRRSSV
How it was run: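 Material: CHO cells with tetracycline-inducible rat TASK1 (KCNK3) channel | Buffer or medium: 140 mM K+ external solution, pH 7.40 | Dosing: Cumulative concentration series, one cell per dose-response | Schedule: 5 min per concentration | Technique: Automated whole-cell voltage clamp, ramp protocol, current at -30 mV | Controls: Full block by 2 mM Ba2+ at pH 5.8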

| SMILES | IC50 | outcome |
| --- | --- | --- |
| C[C@@H]([C@@H]1CC2CC[C@H]1C2)n1c(-c2ccco2)n[nH]c1=S | 3200 nM | – |
| CC(C1CC2CCC1C2)n1c(-c2ccco2)n[nH]c1=S (stereo unspecified) | 820 nM | – |
| CC(C1CC2CCC1C2)n1c(-c2ccco2)nn(CCc2ccncc2)c1=S (stereo unspecified) | 1850 nM | – |
| C[C@@H]([C@@H]1CC2CC[C@H]1C2)n1c(-c2ccsc2)n[nH]c1=S | 1960 nM and 6430 nM | – |
| C[C@H](C1CCCCC1)n1c(-c2ccsc2)n[nH]c1=S | 6430 nM | – |
| C[C@H]([C@@H]1CC2CC[C@H]1C2)n1c(-c2ccsc2)n[nH]c1=S | – | inactive |
